Experimental data published in ChEMBL document CHEMBL4261484, “Design, synthesis and anticonvulsant-analgesic activity of new N-[(phenoxy)alkyl]- and N-[(phenoxy)ethoxyethyl]aminoalkanols” (Medchemcomm, 2017).
Calls of active or inactive are those of the source.

How the values were obtained:
Mus musculus [1] = experiment: Anticonvulsant activity in mouse assessed as protection against maximal electroshock-induced seizures at 100 mg/kg, ip; assay type: functional, organism-based
Method in brief: (§1)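 Mice dosed ip; maximal seizures induced by auricular electroshock (25 mA, 500 V, 50 Hz, 0.2 s). Endpoint: hind-limb tonic extension; animals without it scored protected. Read-out is number protected over number tested.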

Mus musculus [2] = experiment: Anticonvulsant activity in mouse assessed as protection against maximal electroshock-induced seizures at 20 mg/kg, ip; assay type: functional, organism-based; method in brief: as §1
Mus musculus [3] = experiment: Toxicity in mouse at 15 mg/kg, ip measured during maximal electroshock seizure test; assay type: organism-based; settings: in vivo
Mus musculus [4] = experiment: Toxicity in mouse at 10 mg/kg, ip measured during maximal electroshock seizure test; assay type: organism-based; settings: in vivo
Mus musculus [5] = experiment: Anticonvulsant activity in ip dosed mouse assessed as protection against maximal electroshock-induced seizures; assay type: functional
Method in brief: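 Mice were dosed ip. Maximal seizures were induced by auricular electrodes (25 mA, 500 V, 50 Hz, 0.2 s). Absence of hind-limb tonic extension counted as protection. […] Motor impairment was scored on a 10 rpm rotarod, giving TD50 the same way.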

Mus musculus [6] = experiment: Toxicity in mouse at 100 mg/kg, ip measured during maximal electroshock seizure test; assay type: organism-based; settings: in vivo
[7] = Neurotoxicity in ip dosed mouse assessed as motor impairment measured for one min by rotarod test; assay type: toxicity, organism-based; settings: in vivo
Method in brief: (§2)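 Mice trained on an accelerating rotarod, then tested at least 24 h later after ip pretreatment, on a rod turning at 10 rpm. Neurotoxicity was scored as failure to stay on the rod for one minute. Read-out is mice impaired over mice tested.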

Mus musculus [8] = experiment: Toxicity in mouse at 20 mg/kg, ip measured during maximal electroshock seizure test; assay type: organism-based; settings: in vivo
[9] = Protection index, ratio of TD50 for neurotoxicity in ip dosed mouse by rotarod test to ED50 for anticonvulsant activity in mouse by maximal electroshock seizure test; assay type: toxicity, organism-based; settings: in vivo, read-out: Ratio TD50/ED50
Mus musculus [10] = experiment: Neurotoxicity in mouse assessed as motor impairment at 100 mg/kg, ip measured for one min by rotarod test; assay type: toxicity, organism-based; settings: in vivo, 1 min; method in brief: as §2
Mus musculus [11] = experiment: Anticonvulsant activity in mouse assessed as protection against maximal electroshock-induced seizures at 30 mg/kg, ip; assay type: functional, organism-based; method in brief: as §1
Mus musculus [12] = experiment: Neurotoxicity in mouse assessed as motor impairment at 30 mg/kg, ip measured for one min by rotarod test; assay type: toxicity, organism-based; settings: in vivo, 1 min; method in brief: as §2
Mus musculus [13] = experiment: Anticonvulsant activity in mouse assessed as protection against maximal electroshock-induced seizures at 10 mg/kg, ip; assay type: functional, organism-based; method in brief: as §1
Mus musculus [14] = experiment: Anticonvulsant activity in mouse assessed as current strength required to induce tonic hind-limb extension in 50% of the animals at 20 mg/kg, ip by maximal electroshock seizure threshold test (reference value: 6.05 to 8.13 mA); assay type: functional
Mus musculus [15] = experiment: Anticonvulsant activity in mouse assessed as protection against subcutaneous pentylenetetrazole-induced seizures at 30 mg/kg, ip measured for 30 mins post pentylenetetrazole challenge at 0.5 hrs after compound dosing relative to control; assay type: functional
Mus musculus [16] = experiment: Toxicity in mouse assessed as effect on spontaneous activity at 32 mg/kg, ip measured for 30 mins by photoresistor actometer relative to control; assay type: organism-based; settings: in vivo, 0.5 h
Method in brief: (§3)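 Mice dosed ip; locomotor activity by photoresistor actometers counting light-beam interruptions. Each mouse was habituated 30 min in a cage, then crossings were counted over a 30 min session. Data are mean ± SEM and % change vs control; unpaired t test.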

Mus musculus [17] = experiment: Anticonvulsant activity in mouse assessed as increase in electroconvulsive threshold at 20 mg/kg, ip by maximal electroshock seizure threshold test relative to control; assay type: functional
Mus musculus [18] = experiment: Analgesic activity in mouse assessed as decrease in time of paw licking during phase 2 at 32 mg/kg, ip measured for 15 to 30 mins by formalin test relative to control; assay type: functional; design: scale not given: the % may be the effect or the level left
Method in brief: (§4)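 Formalin test in mice: 20 μL of 5% formalin injected intraplantarly into the right hind paw. Each mouse was observed alone in a glass beaker for 30 min. Time (s) spent licking or biting the injected paw was recorded at 0–5 min (acute phase) and 15–30 min (inflammatory phase).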

Mus musculus [19] = experiment: Anticonvulsant activity in mouse assessed as protection against subcutaneous pentylenetetrazole-induced seizures at 100 mg/kg, ip measured for 30 mins post pentylenetetrazole challenge at 0.5 hrs after compound dosing relative to control; assay type: functional
Mus musculus [20] = experiment: Analgesic activity in mouse assessed as decrease in time of paw licking during phase 1 at 32 mg/kg, ip measured for 5 mins by formalin test relative to control; assay type: functional; design: scale not given: the % may be the effect or the level left; method in brief: as §4
HepG2 [21] = experiment: Cytotoxicity against human HepG2 cells assessed as effect on cell viability at 10 to 250 uM after 24 hrs by neutral red assay; assay type: cell-based; settings: hepg2, 24 h
Method in brief: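 HepG2 cells seeded at 5 × 10^4 per well, then after 24 h given medium with 10–250 μM for 24 h. Viability by neutral red staining, OD 570 nm. Results are % of control ± SEM, three independent experiments.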

Mus musculus [22] = experiment: Anticonvulsant activity in mouse assessed as protection against subcutaneous pentylenetetrazole-induced seizures by measuring latency time of tonic seizures at 100 mg/kg, ip measured for 30 mins post pentylenetetrazole challenge at 0.5 hrs after compound dosing (reference value: 562.8 to 614.9 secs); assay type: functional
Mus musculus [23] = experiment: Neurotoxicity in mouse assessed as motor impairment by measuring loss of coordination at 32 mg/kg, ip measured for 60 secs by chimney test relative to control; assay type: toxicity, organism-based; settings: in vivo, 1 min
Method in brief: (§5)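 Mice dosed ip; trained, selected animals placed in a horizontal tube 25 cm long and 2.5 cm in diameter, then tube reversed so mice must climb out backward. Read-outs: escape time (s) ± SEM and % animals losing coordination versus control. Unpaired t test.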

HepG2 [24] = experiment: Cytotoxicity against human HepG2 cells assessed as effect on cell viability at 10 to 250 uM after 24 hrs by MTT assay; assay type: cell-based; settings: hepg2, 24 h
Method in brief: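 HepG2 cells grown in MEM with 10% FBS (37 °C, 5% CO2) and seeded at 1 × 10^4. After overnight culture, exposed to 10–250 μM for 24 h. MTT for 3 h, formazan dissolved, OD 570 nm. Viability is % of control ± SEM from three independent experiments.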

Mus musculus [25] = experiment: Anticonvulsant activity in mouse assessed as protection against subcutaneous pentylenetetrazole-induced seizures by measuring latency time of tonic seizures at 30 mg/kg, ip measured for 30 mins post pentylenetetrazole challenge at 0.5 hrs after compound dosing (reference value: 562.8 to 614.9 secs); assay type: functional
[26] = Cytotoxicity against mouse CRL-2541 cells assessed as effect on cell viability at 10 to 250 uM after 24 hrs by MTT assay; assay type: cell-based
Mus musculus [27] = experiment: Neurotoxicity in mouse assessed as motor impairment by measuring time of escaping from chimney at 32 mg/kg, ip measured for 60 secs (reference value: 8.87 +/- 1.79 secs); assay type: toxicity, organism-based; settings: in vivo, 1 min; method in brief: as §5
Mus musculus [28] = experiment: Anticonvulsant activity in mouse assessed as protection against maximal electroshock-induced seizures at 60 mg/kg, ip; assay type: functional, organism-based; method in brief: as §1
Mus musculus [29] = experiment: Analgesic activity in mouse assessed as decrease in time of paw licking during phase 1 at 21 mg/kg, ip measured for 5 mins by formalin test relative to control; assay type: functional; design: scale not given: the % may be the effect or the level left; method in brief: as §4
Mus musculus [30] = experiment: Analgesic activity in mouse assessed as decrease in time of paw licking during phase 2 at 21 mg/kg, ip measured for 15 to 30 mins by formalin test relative to control; assay type: functional; design: scale not given: the % may be the effect or the level left; method in brief: as §4
Mus musculus [31] = experiment: Neurotoxicity in mouse assessed as motor impairment by measuring loss of coordination at 21 mg/kg, ip measured for 60 secs by chimney test relative to control; assay type: toxicity, organism-based; settings: in vivo, 1 min; method in brief: as §5
Mus musculus [32] = experiment: Anticonvulsant activity in mouse assessed as current strength required to induce tonic hind-limb extension in 50% of the animals at 10 mg/kg, ip by maximal electroshock seizure threshold test (reference value: 6.05 to 8.13 mA); assay type: functional
Mus musculus [33] = experiment: Anticonvulsant activity in mouse assessed as increase in electroconvulsive threshold at 10 mg/kg, ip by maximal electroshock seizure threshold test relative to control; assay type: functional
Mus musculus [34] = experiment: Neurotoxicity in mouse assessed as motor impairment by measuring time of escaping from chimney at 21 mg/kg, ip measured for 60 secs (reference value: 8.87 +/- 1.79 secs); assay type: toxicity, organism-based; settings: in vivo, 1 min; method in brief: as §5
Mus musculus [35] = experiment: Toxicity in mouse assessed as effect on spontaneous activity at 21 mg/kg, ip measured for 30 mins by photoresistor actometer relative to control; assay type: organism-based; settings: in vivo, 0.5 h; method in brief: as §3

## Cc1cccc(C)c1OCCOCCNCC(O)c1ccccc1 (racemic)
Mus musculus [1]
  Activity: Active
Mus musculus [2]
  Activity: Active
Mus musculus [3]
  Activity: Non-Toxic
Mus musculus [4]
  Activity: Non-Toxic
Mus musculus [5]
  ED50: 13 mg/kg
Mus musculus [6]
  Activity: Non-Toxic
[7]
  TD50 at 1 min: 36 mg/kg
Mus musculus [8]
  Activity: Non-Toxic
[9]
  selectivity ratio: 2.76

## Cc1cccc(Cl)c1OCCCCN[C@H]1CCCC[C@@H]1O.Cl (racemic)
Mus musculus [10]
  Activity: Toxic
Mus musculus [6]
  Activity: Toxic

## Cc1ccc(Cl)c(OCCOCCN2CCC(O)CC2)c1
Mus musculus [1]
  Activity: Active
Mus musculus [11]
  Activity: inactive
Mus musculus [12]
  Activity: Non-Toxic
Mus musculus [6]
  Activity: Non-Toxic

## Cc1ccc(OCCN[C@H]2CCCC[C@@H]2O)c(C)c1 (racemic)
Mus musculus [1]
  Activity: Active
Mus musculus [13]
  Activity: inactive
Mus musculus [14]
  Activity: 9.33 mA
Mus musculus [15]
  Activity: 2.42%
Mus musculus [16]
  Activity: 8.2%
Mus musculus [17]
  Activity: 23.9%
Mus musculus [4]
  Activity: Toxic
Mus musculus [5]
  ED50: 31.8 mg/kg
Mus musculus [18]
  Activity: 46.16%
Mus musculus [19]
  Activity: 57.71%
Mus musculus [6]
  Activity: Non-Toxic
[7]
  TD50 at 1 min: 76.8 mg/kg
Mus musculus [20]
  Activity: 18.55%
HepG2 [21]
  Activity: Non-Toxic
Mus musculus [22]
  Time: 921 s
Mus musculus [23]
  Activity: 0%
HepG2 [24]
  Activity: Non-Toxic
Mus musculus [25]
  Time: 576.4 s
[9]
  selectivity ratio: 2.41
[26]
  Activity: Non-Toxic
Mus musculus [27]
  Time: 4.75 s

## Cc1ccc(Cl)c(OCCN[C@H]2CC[C@H](O)CC2)c1
Mus musculus [10]
  Activity: Toxic

## Cc1cccc(C)c1OCC(C)N (stereo not given) [MEXILETINE]
Mus musculus [5]
  ED50: 20 mg/kg

## Cc1ccc(Cl)c(OCCN2CCC(O)CC2)c1
Mus musculus [1]
  Activity: Active
Mus musculus [10]
  Activity: Toxic
Mus musculus [6]
  Activity: Non-Toxic

## Cc1cccc(C)c1OCCCCN[C@H]1CC[C@H](O)CC1
Mus musculus [6]
  Activity: Toxic
Mus musculus [28]
  Activity: inactive

## Cc1cccc(Cl)c1OCCCCNC(C)CO (racemic)
Mus musculus [1]
  Activity: Active
Mus musculus [3]
  Activity: Non-Toxic
Mus musculus [5]
  ED50: 19.1 mg/kg
Mus musculus [6]
  Activity: Non-Toxic
[7]
  TD50 at 1 min: 45.7 mg/kg
Mus musculus [8]
  Activity: Non-Toxic
[9]
  selectivity ratio: 2.4

## Cc1cc(C)c(OCCCN2CCC(O)CC2)c(C)c1
Mus musculus [1]
  Activity: Active
Mus musculus [29]
  Activity: 27.01%
Mus musculus [30]
  Activity: 4.87%
Mus musculus [31]
  Activity: 0%
Mus musculus [19]
  Activity: inactive
Mus musculus [6]
  Activity: Non-Toxic
Mus musculus [32]
  Activity: 9.15 mA
Mus musculus [33]
  Activity: 12.55%
HepG2 [21]
  Activity: Non-Toxic
Mus musculus [22]
  Time: 275.4 s
HepG2 [24]
  Activity: Non-Toxic
[26]
  Activity: Non-Toxic
Mus musculus [34]
  Time: 6.5 s
Mus musculus [35]
  Activity: 19.76%

## CC(C)NCC(O)COc1cccc2ccccc12 (stereo not given) [PROPRANOLOL]
Mus musculus [5]
  ED50: 15 mg/kg
